# Results taken from article PMC3312100 (Frontiers in Systems Neuroscience, 2012).
# Entries after “also recorded” stand apart in the source; their conditions may differ.
# Experiments:
# [1] = target: human histamine H3 receptor (Homo sapiens, UniProt Q9Y5N1); test: [3H]Nα-methylhistamine competition binding assay, membranes of HEK-293 cells; settings: for Selectivity for hH3R over hH1R and hH4R (in words): comparison of Ki values of Table 1
# In short: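 Membranes came from HEK-293 cells stably expressing recombinant hH3R, with protein measured by Bradford. They were incubated with 2 nM [3H]Nα-methylhistamine and test compound from 0.01 nM to 100 μM at seven concentrations. Non-specific binding was defined with 10 μM pitolisant. Values are means of at least three independent experiments, each in triplicate.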
# [2] = Fluorescence characterization; assay type: physicochemical; settings: for Fluorescence emission intensity (in words): Figure 2, Appendix
# In short: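 Test compound was dissolved at 10 mM in buffer (12.5 mM MgCl2, 100 mM NaCl, 75 mM Tris/HCl, pH 7.4). Absorption and emission spectra were recorded on a fluorometer at room temperature. Emission spectra used 405 nm excitation.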
# human histamine H3 receptor, sequence (Q9Y5N1 whole entry): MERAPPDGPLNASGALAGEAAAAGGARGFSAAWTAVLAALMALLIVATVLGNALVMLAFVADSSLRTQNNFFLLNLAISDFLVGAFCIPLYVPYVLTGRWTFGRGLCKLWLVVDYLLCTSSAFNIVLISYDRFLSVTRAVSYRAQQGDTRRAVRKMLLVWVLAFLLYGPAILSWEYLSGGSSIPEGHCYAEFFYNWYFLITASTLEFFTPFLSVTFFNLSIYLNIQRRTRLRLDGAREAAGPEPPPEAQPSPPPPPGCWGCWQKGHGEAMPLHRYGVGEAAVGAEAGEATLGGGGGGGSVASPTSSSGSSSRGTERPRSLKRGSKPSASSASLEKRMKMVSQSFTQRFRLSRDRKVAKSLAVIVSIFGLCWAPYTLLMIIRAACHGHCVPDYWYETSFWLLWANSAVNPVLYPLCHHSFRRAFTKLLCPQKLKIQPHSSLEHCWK
Structure (SMILES),Area of the fluorescence spectrum of emission [2],Affinity at the human histamine H3 receptor (in words) [1],Selectivity for hH3R over hH1R and hH4R (in words) [1],Fluorescence emission intensity (in words) [2]
"CN(C)c1ccc(/C=C/C=C2\CCc3cc(OCCCN4CCCCC4)ccc3C2=O)cc1 [Compound 5, (E)-2-((E)-3-(4-(Dimethylamino)phenyl)allylidene)-6-(3-(piperidin-1-yl)propoxy)-1-tetralone]",,,less selective chalcone; also recorded: not as selective as compound 9,emits more intensive
"O=C1CCCc2ccc(OCc3ccc(OCCCN4CCCCC4)cc3)cc21 [Compound 8, 7-(4-(3-(Piperidin-1-yl)propoxy)benzyloxy)-1-tetralone]",,,one of the highest selectivity,
"CN(C)c1ccc(/C=C2\CCc3ccc(OCc4ccc(OCCCN5CCCCC5)cc4)cc3C2=O)cc1 [Compound 10, (E)-2-(4-(Dimethylamino)benzylidene)-7-(4-(3-(piperidin-1-yl)propoxy)benzyloxy)-1-tetralone]",yellow area,,,
"CN(C)c1ccc(/C=C2\CCc3cc(OCc4ccc(OCCCN5CCCCC5)cc4)ccc3C2=O)cc1 [Compound 9, (E)-2-(4-(Dimethylamino)benzylidene)-6-(4-(3-(piperidin-1-yl)propoxy)benzyloxy)-1-tetralone]",yellow area,highest affinity,most selective compound in the fluorescent chalcone series; also recorded: most human histamine H3 receptor selective,most intense compound; also recorded: highest intensity of all synthesized compounds

# Further lines, with some results ahead:
Area of the fluorescence spectrum of emission [2],Affinity at the human histamine H3 receptor (in words) [1],Structure (SMILES),Selectivity for hH3R over hH1R and hH4R (in words) [1],Fluorescence emission intensity (in words) [2]
yellow area,,"CN(C)c1ccc(/C=C2\CCc3ccc(OCCCN4CCCCC4)cc3C2=O)cc1 [Compound 4, (E)-2-(4-(Dimethylamino)benzylidene)-7-(3-(piperidin-1-yl)propoxy)-1-tetralone]",,
yellow area,,"CN(C)c1ccc(/C=C2\CCc3cc(OCCCN4CCCCC4)ccc3C2=O)cc1 [Compound 3, (E)-2-(4-(Dimethylamino)benzylidene)-6-(3-(piperidin-1-yl)propoxy)-1-tetralone]",,
